Assay results reported in ChEMBL document CHEMBL3826935, “Synthesis and Pharmacology of (Pyridin-2-yl)methanol Derivatives as Novel and Selective Transient Receptor Potential Vanilloid 3 Antagonists” (J Med Chem, 2016).

Tests used:
Rattus norvegicus [1] = assay: Unbound AUC(0 to 8 hrs) in rat at 2 mg/kg, po; type: ADME, organism-based; conditions: in vivo
Procedure, shortened: (§1)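 Rat pharmacokinetics: iv dose 1 mg/kg; po dose 1 or 2 mg/kg depending on compound. AUC taken over 0–8 h. Unbound parameters calculated using plasma free fraction.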

[2] = Ratio of drug level in plasma to brain in Sprague-Dawley rat; type: ADME, cell-free; conditions: in vivo
Rattus norvegicus [3] = assay: Toxicity in sciatic nerve ligation Sprague-Dawley rat model of neuropathic pain assessed as behavioral changes at 10 to 100 mg/kg, po; type: organism-based; conditions: in vivo
Liver microsome = assay: Unbound intrinsic clearance in human liver microsomes after 5 hrs by LC-MS/MS analysis; type: ADME
Procedure, shortened: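 Microsomal stability run in an automated high-throughput plate format. Intrinsic clearance corrected for nonspecific microsomal binding using measured unbound fraction (fu,mic), reported as unbound Clint in L/h/kg.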

[4] = Total plasma clearance in rat at 1 mg/kg, iv; type: ADME, organism-based; procedure, shortened: as §1
Rattus norvegicus [5] = assay: Antiallodynic activity in po dosed sciatic nerve ligation Sprague-Dawley rat model of neuropathic pain assessed as attenuation of mechanical allodynia induced by von Frey hair stimulation to the ipsilateral hind paw; type: functional, organism-based
Procedure, shortened: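 Rat neuropathic pain models dosed orally. Mechanical allodynia measured by von Frey stimulation of the injured ipsilateral paw, with a 15 g threshold taken as maximal possible effect and results expressed as %MPE. Vehicle 10% DMSO in PEG; n = 6 per group.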

[6] = […] plasma clearance in rat at 1 mg/kg, iv; type: ADME, organism-based; conditions: read-out: CL free (converted); procedure, shortened: as §1
[7] = Cmax in rat at 1 mg/kg, iv or 2 mg/kg, po; type: ADME, organism-based; conditions: in vivo; procedure, shortened: as §1
[8] = target: T1, Nuclear receptor subfamily 1 group I member 2 (Homo sapiens, UniProt O75469); assay: Activation of human PXR; type: ADME; conditions: human
T1 sequence (O75469 whole entry): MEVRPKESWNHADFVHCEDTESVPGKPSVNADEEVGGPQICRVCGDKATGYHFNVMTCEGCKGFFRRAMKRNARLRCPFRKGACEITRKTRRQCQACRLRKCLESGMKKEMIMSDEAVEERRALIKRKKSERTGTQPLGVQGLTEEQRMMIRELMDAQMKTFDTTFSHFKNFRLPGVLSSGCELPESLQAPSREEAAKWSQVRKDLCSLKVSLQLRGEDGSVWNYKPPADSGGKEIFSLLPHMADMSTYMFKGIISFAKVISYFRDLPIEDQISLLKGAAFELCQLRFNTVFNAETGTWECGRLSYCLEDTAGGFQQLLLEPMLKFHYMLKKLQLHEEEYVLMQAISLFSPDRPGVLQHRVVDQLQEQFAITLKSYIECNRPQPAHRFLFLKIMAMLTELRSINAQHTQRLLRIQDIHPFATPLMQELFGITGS

[9] = target: Sodium channel protein type 10 subunit alpha (Homo sapiens) (UniProt Q9Y5Y9); assay: Binding affinity to Nav1.8 (unknown origin) at 10 uM
Procedure, shortened: (§2)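 Selectivity screen at 10 µM across CEREP and internal target panels. Readout is percent binding, with 50% as the threshold.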

[10] = target: Sodium channel protein type 9 subunit alpha (Homo sapiens) (UniProt Q15858); assay: Binding affinity to Nav1.7 (unknown origin) at 10 uM; procedure, shortened: as §2
[11] = target: Voltage-gated inwardly rectifying potassium channel KCNH2 (Homo sapiens, UniProt Q12809); assay: Binding affinity to human ERG at 10 uM; procedure, shortened: as §2
[12] = target: Voltage-dependent N-type calcium channel subunit alpha-1B (Homo sapiens) (UniProt Q00975); assay: Binding affinity to Cav2.2 (unknown origin) at 10 uM; procedure, shortened: as §2
Rattus norvegicus [13] = assay: Toxicity in Sprague-Dawley rat reserpine model of central pain assessed as overt impairments at 10 to 100 mg/kg, po; type: organism-based; conditions: in vivo
[14] = target: T2, Transient receptor potential cation channel subfamily V member 3 (Homo sapiens) (UniProt Q8NET8); assay: Antagonist activity at human TRPV3 expressed in recombinant HEK293 cells assessed as free plasma level adjusted concentration for inhibition of 2-APB induced calcium flux by FLIPR analysis; type: cell-based
T2 sequence (whole entry): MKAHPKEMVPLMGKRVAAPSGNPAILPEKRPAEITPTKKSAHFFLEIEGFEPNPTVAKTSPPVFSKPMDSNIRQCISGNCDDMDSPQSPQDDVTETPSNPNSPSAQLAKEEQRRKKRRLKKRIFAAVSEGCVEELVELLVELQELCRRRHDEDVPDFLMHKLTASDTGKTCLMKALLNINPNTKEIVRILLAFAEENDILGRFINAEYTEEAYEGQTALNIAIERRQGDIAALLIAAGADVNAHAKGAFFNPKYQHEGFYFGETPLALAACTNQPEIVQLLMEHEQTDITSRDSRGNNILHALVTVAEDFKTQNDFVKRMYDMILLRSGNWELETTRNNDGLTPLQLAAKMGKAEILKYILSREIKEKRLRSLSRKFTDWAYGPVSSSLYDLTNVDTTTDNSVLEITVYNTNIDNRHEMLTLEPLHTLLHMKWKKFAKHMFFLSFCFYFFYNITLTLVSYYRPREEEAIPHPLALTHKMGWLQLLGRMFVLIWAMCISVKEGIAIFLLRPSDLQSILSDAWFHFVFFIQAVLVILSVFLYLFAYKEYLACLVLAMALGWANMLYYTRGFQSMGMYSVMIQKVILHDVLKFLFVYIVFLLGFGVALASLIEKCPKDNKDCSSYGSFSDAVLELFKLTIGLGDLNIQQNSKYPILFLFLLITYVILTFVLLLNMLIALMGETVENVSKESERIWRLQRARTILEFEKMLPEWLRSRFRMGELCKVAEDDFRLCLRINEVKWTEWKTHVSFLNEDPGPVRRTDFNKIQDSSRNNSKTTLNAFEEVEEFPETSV
Procedure, shortened: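 FLIPR Kb from the 2-APB (60 µM final) Ca2+ flux assay in human TRPV3 HEK293 cells, converted to an unbound value using the measured free fraction in plasma.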

Rattus norvegicus [15] = assay: Toxicity in Sprague-Dawley rat reserpine model of central pain assessed as behavioral changes at 10 to 100 mg/kg, po; type: organism-based; conditions: in vivo
Rattus norvegicus [16] = assay: Toxicity in chronic constriction injury Sprague-Dawley rat model of neuropathic pain assessed as overt impairments at 10 to 100 mg/kg, po; type: organism-based; conditions: in vivo
[17] = target: Sodium channel protein type 5 subunit alpha (Homo sapiens, UniProt Q14524); assay: Binding affinity to Nav1.5 (unknown origin) at 10 uM; procedure, shortened: as §2
[18] = target: Voltage-dependent T-type calcium channel subunit alpha-1H (Homo sapiens) (UniProt O95180); assay: Binding affinity to Cav3.2 (unknown origin) at 10 uM; procedure, shortened: as §2
[19] = target: T2, Transient receptor potential cation channel subfamily V member 3 (Homo sapiens); assay: (§3) Antagonist activity at human TRPV3 expressed in recombinant HEK293 cells assessed as inhibition of 2-APB induced calcium flux by FLIPR analysis; type: cell-based
Procedure, shortened: (§4)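 HEK293 cells stably expressing human TRPV3 (I25V variant), plated the day before in DMEM + 10% FBS at 37 °C, 5% CO2. Calcium 4 dye loaded in Ca/Mg-free HEPES D-PBS pH 7.4 for 1–2 h at room temperature. Compound dilutions added with 3 min baseline, then 2-APB at 60 µM final; Ca2+ flux read 3 min on FLIPR. Kb from at least duplicates, averaged across independent runs.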

[20] = target: T3, Transient receptor potential cation channel subfamily V member 3 (Homo sapiens, UniProt Q8NET8); assay: as §3; type: cell-based; procedure, shortened: as §4
T3 sequence (Q8NET8 whole entry): T2 sequence (whole entry)

Voltage-gated inwardly rectifying potassium channel KCNH2, sequence (Q12809 whole entry): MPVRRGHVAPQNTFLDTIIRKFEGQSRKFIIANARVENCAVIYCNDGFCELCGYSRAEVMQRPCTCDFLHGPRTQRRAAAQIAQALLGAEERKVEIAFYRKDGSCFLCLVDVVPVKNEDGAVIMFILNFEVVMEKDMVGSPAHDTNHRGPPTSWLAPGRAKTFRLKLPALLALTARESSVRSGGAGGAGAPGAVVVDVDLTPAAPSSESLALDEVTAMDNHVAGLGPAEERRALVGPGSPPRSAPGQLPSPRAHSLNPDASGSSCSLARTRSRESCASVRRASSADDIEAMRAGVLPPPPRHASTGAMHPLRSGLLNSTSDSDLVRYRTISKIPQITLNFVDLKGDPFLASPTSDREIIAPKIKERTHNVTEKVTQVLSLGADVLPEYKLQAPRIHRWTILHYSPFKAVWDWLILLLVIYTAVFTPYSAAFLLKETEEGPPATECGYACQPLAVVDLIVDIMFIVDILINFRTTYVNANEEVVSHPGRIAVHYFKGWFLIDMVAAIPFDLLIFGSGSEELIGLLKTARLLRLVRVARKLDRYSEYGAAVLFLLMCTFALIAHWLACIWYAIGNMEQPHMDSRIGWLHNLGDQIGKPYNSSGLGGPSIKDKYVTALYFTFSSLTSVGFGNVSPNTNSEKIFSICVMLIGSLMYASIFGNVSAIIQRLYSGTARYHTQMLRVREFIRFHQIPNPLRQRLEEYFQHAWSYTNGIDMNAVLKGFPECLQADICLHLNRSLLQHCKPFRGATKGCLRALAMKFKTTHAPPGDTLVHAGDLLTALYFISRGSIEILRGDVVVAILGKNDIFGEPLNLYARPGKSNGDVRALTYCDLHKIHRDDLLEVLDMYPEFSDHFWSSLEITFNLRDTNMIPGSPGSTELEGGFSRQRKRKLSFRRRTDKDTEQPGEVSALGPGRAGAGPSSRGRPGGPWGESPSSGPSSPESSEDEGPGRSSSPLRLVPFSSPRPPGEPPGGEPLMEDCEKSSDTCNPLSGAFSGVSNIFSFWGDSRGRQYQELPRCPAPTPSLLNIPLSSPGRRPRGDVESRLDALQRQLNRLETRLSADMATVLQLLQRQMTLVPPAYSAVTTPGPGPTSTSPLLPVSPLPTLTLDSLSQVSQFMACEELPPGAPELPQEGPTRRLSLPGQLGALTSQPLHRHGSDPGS
Sodium channel protein type 5 subunit alpha, sequence (Q14524 whole entry): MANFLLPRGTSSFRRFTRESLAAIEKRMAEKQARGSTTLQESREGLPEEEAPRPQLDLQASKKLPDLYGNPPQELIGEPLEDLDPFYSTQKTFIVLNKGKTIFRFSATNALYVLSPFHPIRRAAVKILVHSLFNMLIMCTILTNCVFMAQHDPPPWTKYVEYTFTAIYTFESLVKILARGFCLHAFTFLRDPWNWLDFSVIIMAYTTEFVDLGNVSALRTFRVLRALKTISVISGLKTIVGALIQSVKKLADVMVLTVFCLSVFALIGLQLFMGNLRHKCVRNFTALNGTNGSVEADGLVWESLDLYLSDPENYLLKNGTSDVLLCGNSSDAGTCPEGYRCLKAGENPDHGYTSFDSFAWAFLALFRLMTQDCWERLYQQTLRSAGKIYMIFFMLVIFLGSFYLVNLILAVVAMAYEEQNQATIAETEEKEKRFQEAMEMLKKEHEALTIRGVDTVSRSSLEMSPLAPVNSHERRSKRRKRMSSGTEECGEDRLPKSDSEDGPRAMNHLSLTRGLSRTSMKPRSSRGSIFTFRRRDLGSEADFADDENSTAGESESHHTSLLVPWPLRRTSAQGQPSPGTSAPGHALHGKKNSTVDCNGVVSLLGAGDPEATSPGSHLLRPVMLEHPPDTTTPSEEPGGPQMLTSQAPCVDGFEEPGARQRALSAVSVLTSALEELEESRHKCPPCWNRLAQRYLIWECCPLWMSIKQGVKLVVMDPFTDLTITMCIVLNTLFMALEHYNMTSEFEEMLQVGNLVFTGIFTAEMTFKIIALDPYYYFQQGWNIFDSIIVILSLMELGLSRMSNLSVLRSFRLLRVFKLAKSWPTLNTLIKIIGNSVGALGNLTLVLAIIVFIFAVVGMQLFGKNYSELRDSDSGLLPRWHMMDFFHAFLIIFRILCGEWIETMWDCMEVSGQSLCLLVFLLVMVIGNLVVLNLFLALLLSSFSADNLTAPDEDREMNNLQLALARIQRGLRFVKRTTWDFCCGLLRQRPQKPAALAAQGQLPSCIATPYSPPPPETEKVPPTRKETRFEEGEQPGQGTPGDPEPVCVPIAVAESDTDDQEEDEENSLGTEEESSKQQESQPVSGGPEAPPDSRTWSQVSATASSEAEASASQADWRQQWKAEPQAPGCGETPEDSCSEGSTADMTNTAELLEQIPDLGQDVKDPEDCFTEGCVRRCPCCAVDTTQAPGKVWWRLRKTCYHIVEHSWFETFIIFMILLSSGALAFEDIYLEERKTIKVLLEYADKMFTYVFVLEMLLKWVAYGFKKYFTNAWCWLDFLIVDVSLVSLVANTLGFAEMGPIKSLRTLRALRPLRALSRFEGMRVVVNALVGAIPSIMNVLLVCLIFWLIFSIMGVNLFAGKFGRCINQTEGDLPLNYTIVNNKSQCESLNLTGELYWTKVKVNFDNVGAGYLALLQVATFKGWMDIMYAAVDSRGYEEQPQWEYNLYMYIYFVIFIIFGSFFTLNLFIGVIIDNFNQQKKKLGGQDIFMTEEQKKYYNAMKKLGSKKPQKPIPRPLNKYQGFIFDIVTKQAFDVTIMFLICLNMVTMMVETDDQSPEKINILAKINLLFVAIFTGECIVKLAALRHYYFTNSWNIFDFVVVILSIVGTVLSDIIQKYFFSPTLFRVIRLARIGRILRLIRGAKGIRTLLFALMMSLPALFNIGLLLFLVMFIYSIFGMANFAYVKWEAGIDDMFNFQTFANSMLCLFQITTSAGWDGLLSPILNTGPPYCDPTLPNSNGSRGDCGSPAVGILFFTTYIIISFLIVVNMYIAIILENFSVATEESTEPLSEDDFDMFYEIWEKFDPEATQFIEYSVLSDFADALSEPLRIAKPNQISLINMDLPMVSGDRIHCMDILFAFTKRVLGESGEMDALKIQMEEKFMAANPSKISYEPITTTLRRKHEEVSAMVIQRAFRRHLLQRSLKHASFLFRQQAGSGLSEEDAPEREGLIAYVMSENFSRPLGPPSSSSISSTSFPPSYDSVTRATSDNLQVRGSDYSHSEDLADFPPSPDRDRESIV
Sodium channel protein type 9 subunit alpha (Homo sapiens), sequence (Q15858 whole entry, looked up): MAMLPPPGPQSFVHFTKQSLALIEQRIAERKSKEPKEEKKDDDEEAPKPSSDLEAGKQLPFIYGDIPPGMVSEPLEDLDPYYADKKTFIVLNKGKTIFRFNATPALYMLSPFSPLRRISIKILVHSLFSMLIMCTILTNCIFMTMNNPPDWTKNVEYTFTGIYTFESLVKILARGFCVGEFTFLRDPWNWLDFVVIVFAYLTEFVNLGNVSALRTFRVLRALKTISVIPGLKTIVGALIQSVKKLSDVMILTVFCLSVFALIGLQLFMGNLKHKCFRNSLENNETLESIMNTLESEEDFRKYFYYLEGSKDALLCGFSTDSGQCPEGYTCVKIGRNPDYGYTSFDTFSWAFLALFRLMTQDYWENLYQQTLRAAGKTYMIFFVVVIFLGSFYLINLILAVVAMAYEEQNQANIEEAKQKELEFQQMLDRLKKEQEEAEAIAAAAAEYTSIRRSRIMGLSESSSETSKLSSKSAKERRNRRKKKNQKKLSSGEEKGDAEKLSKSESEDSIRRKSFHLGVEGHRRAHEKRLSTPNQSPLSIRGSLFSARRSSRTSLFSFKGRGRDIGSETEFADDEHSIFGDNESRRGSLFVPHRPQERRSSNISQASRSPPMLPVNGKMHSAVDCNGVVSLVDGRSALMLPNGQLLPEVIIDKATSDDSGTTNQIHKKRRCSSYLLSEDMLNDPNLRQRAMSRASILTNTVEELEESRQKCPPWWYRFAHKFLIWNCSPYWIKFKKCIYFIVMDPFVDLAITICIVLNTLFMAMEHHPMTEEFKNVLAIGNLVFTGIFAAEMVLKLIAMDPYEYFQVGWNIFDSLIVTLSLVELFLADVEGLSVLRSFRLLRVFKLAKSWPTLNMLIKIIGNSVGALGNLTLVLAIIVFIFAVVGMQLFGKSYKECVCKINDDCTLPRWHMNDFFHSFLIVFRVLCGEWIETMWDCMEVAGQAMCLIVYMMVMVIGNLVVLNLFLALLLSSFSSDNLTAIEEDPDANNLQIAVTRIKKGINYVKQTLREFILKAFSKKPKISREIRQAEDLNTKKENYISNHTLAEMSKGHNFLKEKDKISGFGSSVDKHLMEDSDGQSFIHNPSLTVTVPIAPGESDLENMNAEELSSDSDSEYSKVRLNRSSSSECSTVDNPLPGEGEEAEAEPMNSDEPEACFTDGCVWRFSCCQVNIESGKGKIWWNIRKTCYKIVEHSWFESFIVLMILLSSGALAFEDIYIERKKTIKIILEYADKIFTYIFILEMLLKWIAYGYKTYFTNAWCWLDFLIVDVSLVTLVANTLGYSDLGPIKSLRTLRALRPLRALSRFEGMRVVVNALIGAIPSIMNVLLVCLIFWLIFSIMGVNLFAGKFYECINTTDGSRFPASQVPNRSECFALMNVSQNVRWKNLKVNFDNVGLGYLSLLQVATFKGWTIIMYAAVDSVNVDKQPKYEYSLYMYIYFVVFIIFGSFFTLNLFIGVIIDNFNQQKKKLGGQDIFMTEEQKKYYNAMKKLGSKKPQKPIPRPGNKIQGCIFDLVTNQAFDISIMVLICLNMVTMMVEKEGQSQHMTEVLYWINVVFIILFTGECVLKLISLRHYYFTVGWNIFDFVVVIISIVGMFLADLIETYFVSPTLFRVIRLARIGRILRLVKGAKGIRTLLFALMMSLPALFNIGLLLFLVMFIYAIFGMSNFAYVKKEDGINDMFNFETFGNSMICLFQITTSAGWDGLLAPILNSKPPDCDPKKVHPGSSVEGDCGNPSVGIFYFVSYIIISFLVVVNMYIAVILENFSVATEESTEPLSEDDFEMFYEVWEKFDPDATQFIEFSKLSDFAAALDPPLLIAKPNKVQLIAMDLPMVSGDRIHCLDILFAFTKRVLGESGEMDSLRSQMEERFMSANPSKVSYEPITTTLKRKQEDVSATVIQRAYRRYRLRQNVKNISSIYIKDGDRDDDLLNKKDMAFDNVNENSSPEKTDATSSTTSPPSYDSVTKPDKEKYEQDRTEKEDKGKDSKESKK

fAUC (Rattus norvegicus [1]): 240 ng·h/mL
Ratio [2]: 1
CL free (Liver microsome): 33 mL/min/kg
clearance [4]: 26.7 mL/min/kg
EC50 (Rattus norvegicus [5]): 11 µmol
clearance [6]: 41.7 mL/min/kg
Cmax [7]: 190 ng/mL
Activity [8]: Not Active
Activity [9]: < 50%
Activity [10]: < 50%
Activity [12]: < 50%
Kb [14]: 620 nM
Activity [18]: < 50%
Kb [19]: 560 nM
IC50 [20]: 930 nM
SMILES: C[C@]1(O)C[C@](c2cc(C(F)(F)F)ccn2)([C@H](O)c2ccccn2)C1 (mixture of isomers)
Activity (Rattus norvegicus [3]): Non-toxic
Activity (Rattus norvegicus [5]): Dose-dependent effect
Activity [11]: < 50%
Activity (Rattus norvegicus [13]): Non-toxic
Activity (Rattus norvegicus [15]): Non-toxic
Activity (Rattus norvegicus [16]): Non-toxic
Activity [17]: < 50%
